The text below walks through data of ChEMBL document CHEMBL1152866, “Modulation of gene expression via disruption of NF-kappaB signaling by a bacterial small molecule” (Science, 2008).

The structures appear in SMILES notation. The source made the active and inactive calls. The calls are words filed in the database; no cut-off is given here.

Test [1] addresses T1, Inhibitor of nuclear factor kappa-B kinase subunit alpha (Homo sapiens) (UniProt O15111).
T1 sequence (whole entry): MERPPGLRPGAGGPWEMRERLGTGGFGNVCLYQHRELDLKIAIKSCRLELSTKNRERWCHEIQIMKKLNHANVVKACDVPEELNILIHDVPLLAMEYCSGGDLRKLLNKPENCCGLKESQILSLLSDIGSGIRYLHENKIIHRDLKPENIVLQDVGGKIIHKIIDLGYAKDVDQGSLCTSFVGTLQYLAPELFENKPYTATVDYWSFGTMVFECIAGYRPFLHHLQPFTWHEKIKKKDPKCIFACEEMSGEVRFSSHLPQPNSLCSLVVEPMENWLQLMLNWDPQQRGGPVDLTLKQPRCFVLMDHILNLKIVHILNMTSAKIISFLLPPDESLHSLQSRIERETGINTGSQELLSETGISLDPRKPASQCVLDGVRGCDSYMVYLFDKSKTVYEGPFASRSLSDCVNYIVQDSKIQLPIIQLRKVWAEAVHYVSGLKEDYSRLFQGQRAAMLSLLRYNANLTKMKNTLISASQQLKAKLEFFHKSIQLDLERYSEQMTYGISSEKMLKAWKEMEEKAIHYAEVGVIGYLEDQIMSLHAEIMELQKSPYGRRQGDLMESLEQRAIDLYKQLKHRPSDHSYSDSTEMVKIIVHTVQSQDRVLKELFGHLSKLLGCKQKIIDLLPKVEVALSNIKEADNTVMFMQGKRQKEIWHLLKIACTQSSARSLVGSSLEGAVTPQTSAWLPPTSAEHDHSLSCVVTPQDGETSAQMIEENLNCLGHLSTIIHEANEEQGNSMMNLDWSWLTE
In words: Inhibition of TNF-induced IkappaBalpha phosphorylation in human bronchial epithelial cells up to 120 mins by Western blot analysis. The class given is cell-based. The conditions noted are these: Epithelial cell. Background: In western blotting, separated proteins are transferred to a membrane and probed.

The target in test [2] is Transcription factor p65 (Mus musculus) (UniProt Q04207). Put plainly: Inhibition of LPS-induced RelA phosphorylation in [32P]orthophosphate metabolically labelled mouse BMDM assessed as phosphorylated IkappaBbeta/RelA binding measured up to 120 mins in absence of IkappaBalpha by SDS-PAGE and autoradiography.
Transcription factor p65 (Mus musculus), sequence (Q04207 whole entry): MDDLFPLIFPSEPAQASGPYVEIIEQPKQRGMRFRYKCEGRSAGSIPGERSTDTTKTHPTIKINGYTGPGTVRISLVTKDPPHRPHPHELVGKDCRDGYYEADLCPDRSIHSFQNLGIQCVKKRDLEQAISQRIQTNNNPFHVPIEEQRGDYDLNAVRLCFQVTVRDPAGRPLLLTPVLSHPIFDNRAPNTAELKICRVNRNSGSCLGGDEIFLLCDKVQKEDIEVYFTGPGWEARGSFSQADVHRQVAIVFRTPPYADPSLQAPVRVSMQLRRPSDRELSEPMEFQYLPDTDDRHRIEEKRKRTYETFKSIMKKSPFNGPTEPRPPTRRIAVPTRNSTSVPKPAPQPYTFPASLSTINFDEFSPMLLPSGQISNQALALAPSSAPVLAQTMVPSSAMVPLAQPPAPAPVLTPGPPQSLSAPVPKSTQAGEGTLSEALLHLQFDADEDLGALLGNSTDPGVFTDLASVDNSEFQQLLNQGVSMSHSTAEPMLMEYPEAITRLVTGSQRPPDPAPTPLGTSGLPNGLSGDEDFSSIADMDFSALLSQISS
Test [3] concerns Macrophage. In words: Inhibition of LPS-induced IkappaBalpha expression in C57BL/6 mouse alveolar macrophages measured up to 120 mins by Western blot analysis. The format is functional, cell-based.
Test [4] deals with MEF. In words: Effect on TNF-induced IkappaBalpha mRNA expression in MEF by Northern blot analysis. The class given is functional, cell-based. The conditions noted are these: Mus musculus.
Test [5] has as its system BMDM. Put plainly: Inhibition of heat-killed Staphylococcus aureus-induced RANTES mRNA expression in mouse BMDM by Northern blot analysis. The format is functional, cell-based.
The subject of test [6] is MEF. Put plainly: Effect on TNF-induced MCP1 mRNA expression in MEF by Northern blot analysis. The conditions noted are these: Mus musculus. The format is functional, cell-based.
Test [7] has as its system BMDM. Put plainly: Inhibition of LPS-induced c-jun mRNA expression in mouse BMDM up to 3 hrs by Northern blot analysis. The format is functional, cell-based.
The test system of test [8] is BMDM. In words: Inhibition of heat-killed Staphylococcus aureus-induced TNF mRNA expression in mouse BMDM by Northern blot analysis. The format is functional, cell-based.
The test system of test [9] is BMDM. In words: Inhibition of LPS-induced IkBbeta protein level in mouse BMDM treated 2 hrs after LPS challenge measured up to 120 mins by Western blot analysis. The class given is functional, cell-based.
Test [10] relates to BMDM. In words: Inhibition of LPS-induced IRF-1 mRNA expression in mouse BMDM up to 3 hrs by Northern blot analysis. The format is functional, cell-based.
Test [11] addresses T2, Inhibitor of nuclear factor kappa-B kinase subunit alpha (Mus musculus) (UniProt Q60680).
T2 sequence (whole entry): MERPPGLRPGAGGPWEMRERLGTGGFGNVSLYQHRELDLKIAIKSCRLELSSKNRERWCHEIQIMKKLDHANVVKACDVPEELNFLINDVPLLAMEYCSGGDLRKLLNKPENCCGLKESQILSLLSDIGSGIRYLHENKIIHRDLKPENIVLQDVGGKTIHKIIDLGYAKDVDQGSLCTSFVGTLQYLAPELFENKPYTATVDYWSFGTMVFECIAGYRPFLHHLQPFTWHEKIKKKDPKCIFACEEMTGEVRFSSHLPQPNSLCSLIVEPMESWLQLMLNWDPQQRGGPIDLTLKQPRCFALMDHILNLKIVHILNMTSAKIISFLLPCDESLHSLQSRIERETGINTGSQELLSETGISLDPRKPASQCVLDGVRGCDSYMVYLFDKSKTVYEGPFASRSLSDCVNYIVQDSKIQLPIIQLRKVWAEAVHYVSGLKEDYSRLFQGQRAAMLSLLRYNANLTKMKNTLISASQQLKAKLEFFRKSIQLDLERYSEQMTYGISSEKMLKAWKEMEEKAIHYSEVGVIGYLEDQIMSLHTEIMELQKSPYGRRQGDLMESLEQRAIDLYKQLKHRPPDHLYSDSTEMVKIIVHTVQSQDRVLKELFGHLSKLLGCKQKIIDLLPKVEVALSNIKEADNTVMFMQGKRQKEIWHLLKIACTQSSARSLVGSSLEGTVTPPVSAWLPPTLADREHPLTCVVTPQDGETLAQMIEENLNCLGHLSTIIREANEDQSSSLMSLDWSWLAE
Put plainly: Inhibition of LPS-induced IkappaBalpha phosphorylation in C57BL/6 mouse alveolar macrophages measured up to 120 mins by Western blot analysis.

For test [12], the system named is MEF. In words: Inhibition of LPS-induced MCP-1 mRNA expression in MEF after 90 mins by Northern blot analysis. The conditions noted are these: Mus musculus. The class given is functional, cell-based.
Test [13] deals with Macrophage. In words: Inhibition of LPS-induced TNF mRNA expression in mouse alveolar macrophages after 90 mins by Northern blot analysis. The class given is functional, cell-based.
For test [14], the species on record is Mus musculus. In words: Inhibition of IKK activity in LPS-induced mouse BMDM assessed as reduction in phosphorylation of RelA treated 2 hrs after LPS challenge measured up to 120 mins by immunoblot analysis.
For test [15], the system named is BMDM. In words: Inhibition of heat-killed Staphylococcus aureus-induced IkappaBalpha mRNA expression in mouse BMDM by Northern blot analysis. The class given is functional.
In test [16] the target is MAP kinase p38 (Homo sapiens) (UniProt O15264+Q15759+Q16539+P53778). In words: Inhibition of LPS-induced p38 phosphorylation in human THP1 cells measured up to 120 mins by Western blot analysis. The class given is cell-based. Conditions: THP-1.
For test [17], the system named is BMDM. In words: Inhibition of heat-killed Staphylococcus aureus-induced c-jun mRNA expression in mouse BMDM by Northern blot analysis. The class given is functional, cell-based.
Test [18] concerns the target T1, Inhibitor of nuclear factor kappa-B kinase subunit alpha (Homo sapiens). In words: Inhibition of IkappaBalpha phosphorylation in human bronchial epithelial cells assessed after 2 hrs by Western blot analysis. The format is cell-based. The conditions noted are these: Epithelial cell. Put shortly: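 WI38 lung fibroblasts and bronchial epithelial cells were stimulated for 2 hours. The same Western blot was probed for PARP cleavage, total IκBα and phosphorylated IκBα.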

The test system of test [19] is Blood. In words: Inhibition of LPS-induced TNF production in human whole blood after 3 hrs. The class given is functional, tissue-based.
For test [20], the system named is BMDM. In words: Inhibition of LPS-induced IkBbeta degradation in mouse BMDM treated 2 hrs after LPS challenge measured up to 120 mins by Western blot analysis. The format is functional, cell-based.
For test [21], the system named is MEF. In words: Inhibition of TNF-induced IkappaBbeta expression in mouse MEF up to 120 mins by Western blot analysis. The class given is functional, cell-based.
Test [22] deals with BMDM. Put plainly: Inhibition of LPS-induced IkappaBalpha expression in mouse BMDM measured up to 120 mins by Western blot analysis. The format is functional, cell-based.

As for `CCCCCCCCCC(=O)CC(=O)N[C@H]1CCOC1=O`, the result in test [1], in [2], in [3], in test [4], in [5] and in test [6] was Active. Also, the outcome in test [8], in test [11], in test [14], in test [15], in test [16] and in test [17] was Active. For the same compound, the result in test [18], in [19], in test [20], in test [21] and in [22] was Active. Further, the Activity entry in test [7], in test [10], in test [12] and in [13] was “Dose-dependent effect” each time. Moreover, in test [9], the outcome was inactive.
